# Results from different studies.
# KCNA1: Potassium voltage-gated channel subfamily A member 1 (KCNA1, Homo sapiens, UniProt Q09470)
# INSR: Insulin receptor (INSR, Homo sapiens, UniProt P06213)
SMILES,target,test,system,setting,measurement,value
CC(C)NCC(O)COc1cccc2ccccc12 (stereo not shown),KCNA1,"ion current, inhibitor, patch clamp",,30 µM,inhibition,37.8%
CC(=O)c1c(C)c2cnc(Nc3ccc(N4CCNCC4)cn3)nc2n(C2CCCC2)c1=O,"Cyclin-dependent kinase 3 (CDK3, Homo sapiens, UniProt Q00526)","enzyme activity, inhibitor, ADP detection",,1 µM,activity vs control,90%
CNc1ncc2c(/C=C/C(=O)N3CCC(OC)CC3)nn(Cc3cccc(C(F)(F)F)c3)c2n1,"Serine/threonine-protein kinase 38-like (STK38L, Homo sapiens, UniProt Q9Y2H1)","enzyme activity, inhibitor, radiometric",,1 µM,remaining activity,90%
C=CC(=O)N1CCC(COCC(=O)N2CCN(c3nc(-c4cnc(N)nc4C(F)F)nc(N4CCOC[C@@H]4C)n3)CC2)CC1,"Dual specificity protein kinase CLK2 (CLK2, Homo sapiens, UniProt P49760)","binding, competition with immobilised ligand",,1 µM,remaining binding,79%
Cc1cc([C@@H](C)Nc2ccccc2C(=O)O)c2nc(N3CCC(F)(F)CC3)c(C#N)c(=O)n2c1,INSR,"binding, competition with immobilised ligand",,1 µM,remaining binding,100%
CC[C@H](C)[C@H](NC(=O)[C@H](CCC(N)=O)NC(=O)[C@H](CCCNC(=N)N)NC(=O)[C@H](CO)NC(=O)[C@H](Cc1c[nH]cn1)NC(=O)[C@@H]1CCCN1C(=O)[C@H](C)NC(=O)[C@H](CO)NC(=O)[C@H](CC(C)C)NC(=O)CNC(=O)[C@@H]1CCCN1C(=O)[C@H](CCC(N)=O)NC(=O)[C@H](CCC(N)=O)NC(=O)[C@H](CCCNC(=N)N)NC(=O)[C@H](CO)NC(=O)CNC(=O)[C@H](CO)NC(=O)[C@H](CO)NC(=O)[C@H](CCC(=O)O)NC(=O)[C@@H]1CCCN1C(=O)[C@@H]1CCCN1C(=O)[C@@H]1CCCN1C(=O)[C@H](CO)NC(=O)[C@H](CC(C)C)NC(=O)[C@H](CO)NC(=O)[C@@H](NC(=O)CN)[C@@H](C)O)C(=O)N1CCC[C@H]1C(=O)N[C@@H](C)C(=O)N1CCC[C@H]1C(=O)N[C@@H](CCC(N)=O)C(=O)NCC(=O)N[C@@H](C)C(=O)N[C@H](C(=O)N[C@@H](CC(C)C)C(=O)N[C@H](C(=O)N[C@@H](CCC(N)=O)C(=O)N[C@@H](CCCNC(=N)N)C(=O)N[C@@H](CCC(=O)O)C(=O)N[C@@H](CCCCN)C(=O)N[C@@H](CC(=O)O)C(=O)N[C@@H](CC(C)C)C(=O)N1CCC[C@H]1C(=O)N[C@@H](CC(N)=O)C(=O)N[C@@H](Cc1ccc(O)cc1)C(=O)N[C@@H](CC(N)=O)C(=O)N[C@@H](Cc1c[nH]c2ccccc12)C(=O)N[C@@H](CC(N)=O)C(=O)N[C@@H](CO)C(=O)N[C@@H](Cc1ccccc1)C(=O)NCC(=O)N[C@@H](CC(C)C)C(=O)N[C@@H](CCCNC(=N)N)C(=O)N[C@@H](Cc1ccccc1)C(N)=O)C(C)C)C(C)C,"KiSS-1 receptor (KISS1R, Homo sapiens, UniProt Q969F8, Y302A)","inositol phosphate, agonist",HEK293,,Emax,94.9%
Cc1nnc(SCC2=C(C(=O)O)N3C(=O)[C@@H](NC(=O)Cn4cnnn4)[C@H]3SC2)s1,KCNA1,"ion current, inhibitor, patch clamp",,3 µM,inhibition,4.29%
COc1cc(-c2cncc3c2CN(C)Cc2cc(N4CCNCC4)ccc2-3)cc(OC)c1OC,INSR,"enzyme activity, inhibitor",,1 µM,remaining activity,107%
O=C(Cn1cc(C=CC(=O)c2ccc(F)cc2)nn1)Nc1nc(-c2ccccc2)cs1,"Collagenase 3 (MMP13, Homo sapiens, UniProt P45452)","enzyme activity, inhibitor",,0.5 µM,inhibition,35.8%
CCCN1C[C@H](CSC)C[C@@H]2c3cccc4[nH]cc(c34)C[C@H]21,KCNA1,"ion current, inhibitor, patch clamp",,10 µM,inhibition,19.6%
